ChEMBL document CHEMBL3826878, “Design, synthesis, molecular docking and biological evaluation of thiophen-2-iminothiazolidine derivatives for use against Trypanosoma cruzi” (Bioorg Med Chem, 2016)

Legend:
[1] = system: Trypanosoma cruzi; assay: Antitrypanosomal activity against amastigote stage of Trypanosoma cruzi CA-I/72 infected in mouse C2C12 cells measured after 3 days by DAPI staining-based assay; assay type: functional, organism-based; conditions: CA-I/72, C2C12, 72 h
Procedure, shortened: (§1)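 T. cruzi CA-I/72 trypomastigotes harvested from infected C2C12 myocytes 7 days post-infection, mixed with C2C12 cells (1:15 host:parasite), treated immediately with serially diluted compound; 3 days incubation, paraformaldehyde fixation, DAPI staining, automated high-content imaging. Activity normalized to untreated wells and 10 uM benznidazole; host viability as C2C12 count relative to untreated wells.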

[2] = target: Cruzipain (Trypanosoma cruzi) (UniProt P25779); assay: Inhibition of Trypanosoma cruzi cruzain at 100 uM pre-incubated for 10 mins followed by addition of Z-Phe-Arg-aminomethylcoumarin as substrate measured after 5 mins by spectrofluorimetry
Sequence of Cruzipain (Trypanosoma cruzi) (P25779 123-467 limits assumed): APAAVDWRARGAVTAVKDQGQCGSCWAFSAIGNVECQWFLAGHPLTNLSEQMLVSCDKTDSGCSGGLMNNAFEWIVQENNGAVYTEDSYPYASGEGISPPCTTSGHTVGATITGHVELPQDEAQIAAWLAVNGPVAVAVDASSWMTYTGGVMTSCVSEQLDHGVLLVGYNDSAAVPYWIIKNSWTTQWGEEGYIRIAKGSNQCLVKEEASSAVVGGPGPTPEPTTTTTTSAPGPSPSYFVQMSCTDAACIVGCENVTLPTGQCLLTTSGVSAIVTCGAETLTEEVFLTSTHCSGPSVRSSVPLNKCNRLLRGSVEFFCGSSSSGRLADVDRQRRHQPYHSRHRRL
Procedure, shortened: (§2)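 Recombinant cruzain (0.5 nM, MMTS-protected, anion-exchange purified) in 0.1 M sodium acetate pH 5.5 with 0.1 mM beta-mercaptoethanol and 2.5 uM Z-FR-AMC, read fluorimetrically over 5 min; activity from initial rate versus DMSO control. Triton X-100 0.01% standard; detergent-sensitivity tests used 0.01% vs 0.1%. Run with and without 10 min pre-incubation; two independent experiments in triplicate; E64 100 uM positive control.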

[3] = system: Trypanosoma cruzi; assay: Antitrypanosomal activity against amastigote stage of Trypanosoma cruzi CA-I/72 infected in mouse C2C12 cells at 10 uM measured after 3 days by DAPI staining-based assay relative to control; assay type: functional; conditions: CA-I/72, C2C12, 72 h; procedure, shortened: as §1
[4] = (§3) Cytotoxicity against mouse J774 cells assessed as cell viability at 10 uM measured after 24 hrs by MTT assay; assay type: cell-based; conditions: J774 cells, read-out: Activity
Procedure, shortened: (§4)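 J774 macrophages seeded in RPMI-1640 with 10% FBS for 16 hours, exposed 24 h at 37 °C to compound (10–100 umol/L range) in 0.01% DMSO vehicle; MTT (5 mg/mL) 4 h, formazan dissolved in DMSO, absorbance 540 nm. Viability as percent of untreated cells; three wells per treatment.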

[5] = system: Trypanosoma cruzi; assay: Antitrypanosomal activity against trypomastigote stage of Trypanosoma cruzi Y at 25 uM measured after 24 hrs using propidium iodide by neubauer chamber method relative to control; assay type: functional
Procedure, shortened: (§5)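 Y strain trypomastigotes from LLC-MK2 culture supernatant, 4.0 × 10^5 per well, exposed to five compound concentrations (DMSO solutions) for 24 h at 37 °C, 5% CO2; propidium iodide 400 ng/mL for 5 min, then viable motile parasites counted in a Neubauer chamber. Percent inhibition versus untreated cultures.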

[6] = target: Cruzipain (Trypanosoma cruzi) (UniProt P25779); assay: Inhibition of Trypanosoma cruzi cruzain at 100 uM using Z-Phe-Arg-aminomethylcoumarin as substrate measured after 5 mins by spectrofluorimetry; procedure, shortened: as §2
[7] = target: Cruzipain (Trypanosoma cruzi, UniProt P25779); assay: Inhibition of Trypanosoma cruzi cruzain using Z-Phe-Arg-aminomethylcoumarin as substrate measured after 5 mins by spectrofluorimetry
Sequence of Cruzipain (P25779 whole entry): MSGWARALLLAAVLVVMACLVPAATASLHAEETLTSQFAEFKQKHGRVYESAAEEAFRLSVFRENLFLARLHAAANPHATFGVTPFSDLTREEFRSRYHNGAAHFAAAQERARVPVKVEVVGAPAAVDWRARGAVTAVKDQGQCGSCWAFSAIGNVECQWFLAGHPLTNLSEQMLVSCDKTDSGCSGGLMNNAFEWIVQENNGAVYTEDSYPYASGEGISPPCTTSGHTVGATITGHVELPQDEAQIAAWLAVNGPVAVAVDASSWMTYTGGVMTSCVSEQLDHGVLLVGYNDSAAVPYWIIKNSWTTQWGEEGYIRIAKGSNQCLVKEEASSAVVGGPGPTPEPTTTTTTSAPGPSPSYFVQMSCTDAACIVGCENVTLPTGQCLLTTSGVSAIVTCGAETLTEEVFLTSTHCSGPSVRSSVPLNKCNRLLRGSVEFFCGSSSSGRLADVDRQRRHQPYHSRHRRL
Procedure, shortened: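 IC50 for cruzain: 10 min enzyme–compound pre-incubation, then 0.5 nM cruzain with 2.5 uM Z-FR-AMC in 0.1 M sodium acetate pH 5.5, 0.1 mM beta-mercaptoethanol, 0.01% Triton X-100, fluorescence over 5 min; at least nine compound concentrations in triplicate, two independent experiments, curves fitted for IC50.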

[8] = target: Cruzipain (Trypanosoma cruzi) (UniProt P25779); assay: Inhibition of Trypanosoma cruzi cruzain at 100 uM using Z-Phe-Arg-aminomethylcoumarin as substrate measured after 5 mins in presence of 0.1% triton by spectrofluorimetry; procedure, shortened: as §2
[9] = target: Cruzipain (Trypanosoma cruzi) (UniProt P25779); assay: Inhibition of Trypanosoma cruzi cruzain at 100 uM using Z-Phe-Arg-aminomethylcoumarin as substrate measured after 5 mins in presence of 0.01% triton by spectrofluorimetry; procedure, shortened: as §2
[10] = system: J774; assay: as §3; assay type: cell-based; conditions: j774, 24 h, 10 µM; procedure, shortened: as §4
[11] = target: Cruzipain (Trypanosoma cruzi) (UniProt P25779); assay: Inhibition of Trypanosoma cruzi cruzain at 50 uM using Z-Phe-Arg-aminomethylcoumarin as substrate measured after 5 mins by spectrofluorimetry; procedure, shortened: as §2
[12] = target: Cruzipain (Trypanosoma cruzi) (UniProt P25779); assay: Inhibition of Trypanosoma cruzi cruzain at 50 uM pre-incubated for 10 mins followed by addition of Z-Phe-Arg-aminomethylcoumarin as substrate measured after 5 mins by spectrofluorimetry; procedure, shortened: as §2
[13] = target: Cruzipain (Trypanosoma cruzi) (UniProt P25779); assay: Inhibition of Trypanosoma cruzi cruzain at 25 uM pre-incubated for 10 mins followed by addition of Z-Phe-Arg-aminomethylcoumarin as substrate measured after 5 mins by spectrofluorimetry; procedure, shortened: as §2
[14] = target: Cruzipain (Trypanosoma cruzi) (UniProt P25779); assay: Inhibition of Trypanosoma cruzi cruzain at 25 uM using Z-Phe-Arg-aminomethylcoumarin as substrate measured after 5 mins by spectrofluorimetry; procedure, shortened: as §2
[15] = target: Cruzipain (Trypanosoma cruzi) (UniProt P25779); assay: Inhibition of Trypanosoma cruzi cruzain at 50 uM using Z-Phe-Arg-aminomethylcoumarin as substrate measured after 5 mins in presence of 0.1% triton by spectrofluorimetry; procedure, shortened: as §2
[16] = target: Cruzipain (Trypanosoma cruzi) (UniProt P25779); assay: Inhibition of Trypanosoma cruzi cruzain at 50 uM using Z-Phe-Arg-aminomethylcoumarin as substrate measured after 5 mins in presence of 0.01% triton by spectrofluorimetry; procedure, shortened: as §2
[17] = target: Cruzipain (Trypanosoma cruzi) (UniProt P25779); assay: Inhibition of Trypanosoma cruzi cruzain at 50 uM using Z-Phe-Arg-aminomethylcoumarin as substrate measured after 5 mins in presence of BSA by spectrofluorimetry
Procedure, shortened: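 Cruzain aggregation test: compound pre-incubated with 2 mg/mL BSA, then cruzain (0.5 nM) activity on 2.5 uM Z-FR-AMC in 0.1 M sodium acetate pH 5.5, 0.1 mM beta-mercaptoethanol, 0.01% Triton X-100, monitored 5 min by fluorescence; inhibition from initial rate against DMSO control.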

[18] = target: Cruzipain (Trypanosoma cruzi) (UniProt P25779); assay: Inhibition of Trypanosoma cruzi cruzain at 6.25 uM using Z-Phe-Arg-aminomethylcoumarin as substrate measured after 5 mins in presence of 0.1% triton by spectrofluorimetry; procedure, shortened: as §2
[19] = target: Cruzipain (Trypanosoma cruzi) (UniProt P25779); assay: Inhibition of Trypanosoma cruzi cruzain at 6.25 uM using Z-Phe-Arg-aminomethylcoumarin as substrate measured after 5 mins in presence of 0.01% triton by spectrofluorimetry; procedure, shortened: as §2
[20] = system: Trypanosoma cruzi; assay: Antitrypanosomal activity against trypomastigote stage of Trypanosoma cruzi Y measured after 24 hrs using propidium iodide by neubauer chamber method; assay type: functional, organism-based; procedure, shortened: as §5

SMILES | inhibition [2] [%] | inhibition at 10 µM [3] [%] | inhibition at 25 µM [5] [%] | inhibition [6] [%] | other results
CC(C)OC(=O)c1c(NC(=S)Nc2ccccc2)sc2c1CCCC2 | 74 | 59.6 | 5.8 | 43 | IC50 [1]: 8.78 µM; viability at 24 h, 10 µM [4]: > 50%
C=CCN1C(=O)CS/C1=N\c1sc2c(c1C(=O)OCC)CCCC2 | 40 | 17 | 4.5 | 23 | –
C=CCn1c(C)c(C(=O)OCC)s/c1=N\c1sc2c(c1C(=O)OCC)CCCC2 | 82 | 18.3 | 7.1 | 34 | IC50 [7]: 85 µM; inhibition [8]: 29%; inhibition [9]: 33%
CCOC(=O)c1c(/N=C2\SCC(=O)N2c2ccccc2)sc2c1CCCC2 | 17 | 20.1 | 3.2 | 0 | –
O=C(Cn1ccnc1[N+](=O)[O-])NCc1ccccc1 [BENZNIDAZOLE] | – | 94.5 | 100 | – | IC50 [1]: 1.17 µM
CC(C)OC(=O)c1c(/N=C2\SCC(=O)N2c2ccccc2)sc2c1CCCC2 | 72 | 39.4 | 27 | 33 | IC50 [1]: 6.96 µM; Activity [10]: Toxic
CCOC(=O)c1c(/N=c2\scc(-c3ccccc3)n2-c2ccccc2)sc2c1CCCC2 | – | 23.6 | 5.8 | – | inhibition [11]: 16%; inhibition [12]: 40%
C=CCNC(=S)Nc1sc2c(c1C(=O)OCC)CCCC2 | 41 | 11.9 | 11.9 | 29 | –
CCOC(=O)c1c(NC(=S)Nc2ccccc2)sc2c1CCCC2 | 4 | 47 | 1.6 | 12 | –
CCOC(=O)c1c(/N=C2\SC(CC(=O)O)C(=O)N2c2ccccc2)sc2c1CCCC2 (stereo not given) | 86 | 37.4 | 6.4 | 66 | IC50 [7]: 121 µM; inhibition [8]: 18%; inhibition [9]: 5.4%
CC(C)OC(=O)c1c(/N=c2\scc(-c3ccccc3)n2-c2ccccc2)sc2c1CCCC2 | 25 | 59.5 | 4.5 | 13 | IC50 [1]: 6.03 µM; viability at 24 h, 10 µM [4]: > 50%
C=CCn1c(C)c(C(=O)OCC)s/c1=N\c1sc2c(c1C(=O)OC(C)C)CCCC2 | – | 39.2 | 6.7 | – | inhibition [13]: 71%; inhibition [14]: 38%
C=CCn1c(-c2ccccc2)cs/c1=N\c1sc2c(c1C(=O)OC(C)C)CCCC2 | 67 | 36 | 6.1 | 29 | –
C=CCN1C(=O)C(CC(=O)O)S/C1=N\c1sc2c(c1C(=O)OCC)CCCC2 (stereo not given) | 89 | 13.8 | 5.1 | 64 | inhibition [11]: 50%; inhibition [15]: 44%; inhibition [16]: 47%; IC50 [7]: 50 µM; inhibition [17]: 42%
C=CCNC(=S)Nc1sc2c(c1C(=O)OC(C)C)CCCC2 | 34 | 37.8 | 15.1 | 29 | –
CC(C)C[C@H](NC(=O)[C@H]1O[C@@H]1C(=O)O)C(=O)NCCCCN=C(N)N [E-64] | – | – | – | – | IC50 [7]: 0.4 µM
C=CCN1C(=O)C(C(=O)OCC)S/C1=N\c1sc2c(c1C(=O)OCC)CCCC2 (stereo not given) | 59 | 30 | 16.7 | 18 | –
C=CCn1c(-c2ccccc2)cs/c1=N\c1sc2c(c1C(=O)OCC)CCCC2 | 97 | 53.1 | 5.1 | 87 | inhibition [18]: 55%; IC50 [1]: 9.7 µM; IC50 [7]: 2.4 µM; viability at 24 h, 10 µM [4]: > 50%; inhibition [19]: 62%
CC(C)OC(=O)c1c(/N=C2\SC(CC(=O)O)C(=O)N2c2ccccc2)sc2c1CCCC2 (stereo not given) | 77 | 43.5 | 6.4 | 32 | –
CCOC(=O)c1c(/N=C2\SC(C(=O)OCC)C(=O)N2c2ccccc2)sc2c1CCCC2 (stereo not given) | 66 | 0.43 | 9 | 46 | –
C=CCN1C(=O)CS/C1=N\c1sc2c(c1C(=O)OC(C)C)CCCC2 | 70 | 4.03 | 84.1 | 45 | IC50 [20]: 10.3 µM
C=CCN1C(=O)C(CC(=O)O)S/C1=N\c1sc2c(c1C(=O)OC(C)C)CCCC2 (stereo not given) | 80 | 47.2 | 7.7 | 52 | IC50 [7]: 111 µM; inhibition [8]: 52.7%; inhibition [9]: 53%
